In ChEMBL document CHEMBL2046403, “Biochemical and pharmacological evaluation of 4-hydroxychromen-2-ones bearing polar C-3 substituents as anticoagulants” (Eur J Med Chem, 2012):

Legend:
Rattus norvegicus [1] = experiment: Hepatotoxicity in Wistar albino rat assessed as change in serum gamma-GT level at 0.5 mg/kg, ip measured after 24 hrs; format: toxicity, organism-based; set-up: dose 0.5 mg/kg, route intraperitoneal; conditions: in vivo
Rattus norvegicus [2] = experiment: Hepatotoxicity in Wistar albino rat assessed as change in serum ALP level at 0.5 mg/kg, ip measured after 24 hrs; format: toxicity, organism-based; set-up: dose 0.5 mg/kg, route intraperitoneal; conditions: in vivo
Plasma [3] = experiment: Anticoagulant activity in Wistar albino rat plasma assessed as prothrombin time at 0.5 mg/kg, ip; format: functional; conditions: route intraperitoneal
Method in brief: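 Adult Wistar rats (2.5 months, 220–250 g), three per compound and control, were given a single i.p. dose of 0.1 or 0.5 mg/kg in ethanol solution and sacrificed 24 h later. Plasma prothrombin time was measured by Quick method and reported in seconds and as INR, from at least three measurements.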

Rattus norvegicus [4] = experiment: Hepatotoxicity in Wistar albino rat assessed as change in serum ALT level at 0.5 mg/kg, ip measured after 24 hrs; format: toxicity, organism-based; set-up: dose 0.5 mg/kg, route intraperitoneal; conditions: in vivo
Rattus norvegicus [5] = experiment: Anticoagulant activity in Wistar rats in vivo assessed as prothrombin time
Plasma [6] = experiment: Anticoagulant activity in Wistar albino rat plasma assessed as international normalized ratio at 0.5 mg/kg, ip; format: functional; conditions: route intraperitoneal
Method in brief: (§1)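 Adult Wistar rats (2.5 months, 220–250 g), three per compound and control, were given a single i.p. dose of 0.1 or 0.5 mg/kg in ethanol solution and sacrificed 24 h later. […] Plasma prothrombin time was measured by Quick method and reported in seconds and as INR, from at least three measurements.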

Rattus norvegicus [7] = experiment: Hepatotoxicity in Wistar albino rat assessed as change in serum protein level at 0.5 mg/kg, ip measured after 24 hrs; format: toxicity, organism-based; set-up: dose 0.5 mg/kg, route intraperitoneal; conditions: in vivo
Plasma [8] = experiment: Anticoagulant activity in Wistar albino rat plasma assessed as prothrombin time at 0.1 mg/kg, ip; format: functional; conditions: route intraperitoneal; method in brief: as §1
Plasma [9] = experiment: Anticoagulant activity in Wistar albino rat plasma assessed as international normalized ratio at 0.1 mg/kg, ip; format: functional; conditions: route intraperitoneal; method in brief: as §1
Rattus norvegicus [10] = experiment: Hepatotoxicity in Wistar albino rat assessed as change in serum AST level at 0.5 mg/kg, ip measured after 24 hrs; format: toxicity, organism-based; set-up: dose 0.5 mg/kg, route intraperitoneal; conditions: in vivo
Plasma [11] = experiment: Anticoagulant activity in Wistar albino rat plasma assessed as fibrinogen level; format: functional
Method in brief: (§2)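 Adult albino Wistar rats (2.5 months old, 220–250 g), three per compound and control. […] Fibrin time and fibrinogen were determined on plasma. Fibrinogen was quantified by biuret method at 540 nm. At least three measurements, reported with standard deviation.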

Rattus norvegicus [12] = experiment: Hepatotoxicity in Wistar albino rat assessed as change in serum iron level at 0.5 mg/kg, ip measured after 24 hrs; format: toxicity, organism-based; set-up: dose 0.5 mg/kg, route intraperitoneal; conditions: in vivo
Plasma [13] = experiment: Anticoagulant activity in human plasma assessed as prothrombin time at 1 mg/ml; format: functional
Method in brief: (§3)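 Frozen human plasma (blood type A+) was used. Compounds were prepared at 1 mg/mL in a vehicle of 96% EtOH, 0.9% NaCl, 20% glycerol and phosphate buffer pH 7. Prothrombin time was measured by Quick method and reported in seconds and as INR, with SD from at least three measurements.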

Plasma [14] = experiment: Anticoagulant activity in Wistar albino rat plasma assessed as fibrin time; format: functional; method in brief: as §2
Plasma [15] = experiment: Anticoagulant activity in human plasma assessed as international normalized ratio at 1 mg/ml; format: functional; method in brief: as §3
Rattus norvegicus [16] = experiment: Hepatotoxicity in Wistar albino rat assessed as change in serum bilirubin level at 0.5 mg/kg, ip measured after 24 hrs; format: toxicity, organism-based; set-up: dose 0.5 mg/kg, route intraperitoneal; conditions: in vivo
Rattus norvegicus [17] = experiment: Hepatotoxicity in Wistar albino rat assessed as change in serum albumin level at 0.5 mg/kg, ip measured after 24 hrs; format: toxicity, organism-based; set-up: dose 0.5 mg/kg, route intraperitoneal; conditions: in vivo

O=c1oc2ccccc2c(O)c1-c1csc(Nc2ccc([N+](=O)[O-])cc2)n1
Activity (Rattus norvegicus [1]): 3.8 U/L | Activity (Rattus norvegicus [2]): 204 U/L | PT (Plasma [3]): 9.1 s | Activity (Rattus norvegicus [4]): 68.7 U/L | IC50 (Rattus norvegicus [5]): 2340 µM | Ratio (Plasma [6]): 0.68 | Activity (Rattus norvegicus [7]): 63 g/L | PT (Plasma [8]): 8.1 s | Ratio (Plasma [9]): 0.65 | Activity (Rattus norvegicus [10]): 264.4 U/L | Activity (Plasma [11]): 1.8 g/L | Activity (Rattus norvegicus [12]): 14.8 µmol/L | PT (Plasma [13]): 25 s | Time (Plasma [14]): 33.7 s | Ratio (Plasma [15]): 2.44 | Activity (Rattus norvegicus [16]): 1.7 µmol/L | Activity (Rattus norvegicus [17]): 37.2 g/L

COC(=O)/C(C(=O)O)=C(\C)c1c(O)c2ccccc2oc1=O
Activity (Rattus norvegicus [1]): 4.4 U/L | Activity (Rattus norvegicus [2]): 215 U/L | PT (Plasma [3]): 8.7 s | Activity (Rattus norvegicus [4]): 51.8 U/L | IC50 (Rattus norvegicus [5]): 3160 µM | Ratio (Plasma [6]): 0.48 | Activity (Rattus norvegicus [7]): 62.8 g/L | PT (Plasma [8]): 5.7 s | Ratio (Plasma [9]): 0.37 | Activity (Rattus norvegicus [10]): 218.4 U/L | Activity (Plasma [11]): 3.2 g/L | Activity (Rattus norvegicus [12]): 19.4 µmol/L | PT (Plasma [13]): 20 s | Time (Plasma [14]): 19.4 s | Ratio (Plasma [15]): 1.9 | Activity (Rattus norvegicus [16]): 1.8 µmol/L | Activity (Rattus norvegicus [17]): 35.8 g/L

COC(=O)/C(C(C)=O)=C(/C)c1c(O)c2ccccc2oc1=O
Activity (Rattus norvegicus [1]): 2.8 U/L | Activity (Rattus norvegicus [2]): 285 U/L | PT (Plasma [3]): 9.8 s | Activity (Rattus norvegicus [4]): 65.5 U/L | IC50 (Rattus norvegicus [5]): 1150 µM | Ratio (Plasma [6]): 0.94 | Activity (Rattus norvegicus [7]): 66.4 g/L | PT (Plasma [8]): 9.3 s | Ratio (Plasma [9]): 0.92 | Activity (Rattus norvegicus [10]): 236.9 U/L | Activity (Plasma [11]): 1.6 g/L | Activity (Rattus norvegicus [12]): 23.9 µmol/L | PT (Plasma [13]): 19 s | Time (Plasma [14]): 40.7 s | Ratio (Plasma [15]): 1.8 | Activity (Rattus norvegicus [16]): 1.7 µmol/L | Activity (Rattus norvegicus [17]): 38.9 g/L

CC(=O)C(C(C)=O)=C(C)c1c(O)c2ccccc2oc1=O
Activity (Rattus norvegicus [1]): 4.4 U/L | Activity (Rattus norvegicus [2]): 223 U/L | PT (Plasma [3]): 9.6 s | Activity (Rattus norvegicus [4]): 56.4 U/L | IC50 (Rattus norvegicus [5]): 1380 µM | Ratio (Plasma [6]): 0.72 | Activity (Rattus norvegicus [7]): 66.5 g/L | PT (Plasma [8]): 8.6 s | Ratio (Plasma [9]): 0.69 | Activity (Rattus norvegicus [10]): 201.4 U/L | Activity (Plasma [11]): 2.47 g/L | Activity (Rattus norvegicus [12]): 32.4 µmol/L | PT (Plasma [13]): 17 s | Time (Plasma [14]): 24.6 s | Ratio (Plasma [15]): 1.55 | Activity (Rattus norvegicus [16]): 1.5 µmol/L | Activity (Rattus norvegicus [17]): 40.6 g/L

CC(=O)c1c(O)c2ccccc2oc1=O
Activity (Rattus norvegicus [1]): 3.8 U/L | Activity (Rattus norvegicus [2]): 200 U/L | PT (Plasma [3]): 9.5 s | Activity (Rattus norvegicus [4]): 34.8 U/L | IC50 (Rattus norvegicus [5]): 1700 µM | Ratio (Plasma [6]): 0.9 | Activity (Rattus norvegicus [7]): 63.8 g/L | PT (Plasma [8]): 9.1 s | Ratio (Plasma [9]): 0.9 | Activity (Rattus norvegicus [10]): 160.5 U/L | Activity (Plasma [11]): 2.5 g/L | Activity (Rattus norvegicus [12]): 26.1 µmol/L | PT (Plasma [13]): 14 s | Time (Plasma [14]): 44.9 s | Ratio (Plasma [15]): 1.25 | Activity (Rattus norvegicus [16]): 1.7 µmol/L | Activity (Rattus norvegicus [17]): 31.9 g/L

COC(=O)/C=C(/C)c1c(O)c2ccccc2oc1=O
Activity (Rattus norvegicus [1]): 3 U/L | Activity (Rattus norvegicus [2]): 333 U/L | PT (Plasma [3]): 9 s | Activity (Rattus norvegicus [4]): 57.2 U/L | IC50 (Rattus norvegicus [5]): 2750 µM | Ratio (Plasma [6]): 0.67 | Activity (Rattus norvegicus [7]): 65.2 g/L | PT (Plasma [8]): 8 s | Ratio (Plasma [9]): 0.64 | Activity (Rattus norvegicus [10]): 154.3 U/L | Activity (Plasma [11]): 1.8 g/L | Activity (Rattus norvegicus [12]): 54.2 µmol/L | PT (Plasma [13]): 20 s | Time (Plasma [14]): 35.2 s | Ratio (Plasma [15]): 1.9 | Activity (Rattus norvegicus [16]): 1.4 µmol/L | Activity (Rattus norvegicus [17]): 39 g/L

O=c1oc2ccccc2c(O)c1-c1csc(Nc2cccc3ccccc23)n1
Activity (Rattus norvegicus [1]): 4.3 U/L | Activity (Rattus norvegicus [2]): 210 U/L | PT (Plasma [3]): 9.7 s | Activity (Rattus norvegicus [4]): 85 U/L | IC50 (Rattus norvegicus [5]): 589 µM | Ratio (Plasma [6]): 0.94 | Activity (Rattus norvegicus [7]): 72.8 g/L | PT (Plasma [8]): 9.2 s | Ratio (Plasma [9]): 0.94 | Activity (Rattus norvegicus [10]): 345.3 U/L | Activity (Plasma [11]): 1.9 g/L | Activity (Rattus norvegicus [12]): 24.6 µmol/L | PT (Plasma [13]): 27.5 s | Time (Plasma [14]): 33.2 s | Ratio (Plasma [15]): 2.7 | Activity (Rattus norvegicus [16]): 2 µmol/L | Activity (Rattus norvegicus [17]): 41.3 g/L

Cc1ccccc1Nc1nc(-c2c(O)c3ccccc3oc2=O)cs1
Activity (Rattus norvegicus [1]): 3.6 U/L | Activity (Rattus norvegicus [2]): 318 U/L | PT (Plasma [3]): 8.1 s | Activity (Rattus norvegicus [4]): 59.5 U/L | IC50 (Rattus norvegicus [5]): 5370 µM | Ratio (Plasma [6]): 0.68 | Activity (Rattus norvegicus [7]): 69.2 g/L | PT (Plasma [8]): 8.1 s | Ratio (Plasma [9]): 0.68 | Activity (Rattus norvegicus [10]): 263.4 U/L | Activity (Plasma [11]): 2.1 g/L | Activity (Rattus norvegicus [12]): 29.2 µmol/L | PT (Plasma [13]): 18.1 s | Time (Plasma [14]): 28.7 s | Ratio (Plasma [15]): 1.7 | Activity (Rattus norvegicus [16]): 1.8 µmol/L | Activity (Rattus norvegicus [17]): 36.3 g/L

CCN(CC)c1nc(-c2c(O)c3ccccc3oc2=O)cs1
Activity (Rattus norvegicus [1]): 4.4 U/L | Activity (Rattus norvegicus [2]): 192 U/L | PT (Plasma [3]): 10 s | Activity (Rattus norvegicus [4]): 64.7 U/L | IC50 (Rattus norvegicus [5]): 933 µM | Ratio (Plasma [6]): 0.67 | Activity (Rattus norvegicus [7]): 63.2 g/L | PT (Plasma [8]): 8 s | Ratio (Plasma [9]): 0.64 | Activity (Rattus norvegicus [10]): 254.8 U/L | Activity (Plasma [11]): 1.4 g/L | Activity (Rattus norvegicus [12]): 25 µmol/L | PT (Plasma [13]): 18.5 s | Time (Plasma [14]): 44.9 s | Ratio (Plasma [15]): 1.75 | Activity (Rattus norvegicus [16]): 2 µmol/L | Activity (Rattus norvegicus [17]): 36.7 g/L

O=C(O)CCCCNc1nc(-c2c(O)c3ccccc3oc2=O)cs1
Activity (Rattus norvegicus [1]): 3.5 U/L | Activity (Rattus norvegicus [2]): 246 U/L | PT (Plasma [3]): 10 s | Activity (Rattus norvegicus [4]): 52.6 U/L | IC50 (Rattus norvegicus [5]): 933 µM | Ratio (Plasma [6]): 0.67 | Activity (Rattus norvegicus [7]): 71.5 g/L | PT (Plasma [8]): 8 s | Ratio (Plasma [9]): 0.64 | Activity (Rattus norvegicus [10]): 231.5 U/L | Activity (Plasma [11]): 2.5 g/L | Activity (Rattus norvegicus [12]): 27.4 µmol/L | PT (Plasma [13]): 22 s | Time (Plasma [14]): 23.9 s | Ratio (Plasma [15]): 2.1 | Activity (Rattus norvegicus [16]): 1.2 µmol/L | Activity (Rattus norvegicus [17]): 35.4 g/L
